From ChEMBL document CHEMBL4251566 (Eur J Med Chem, 2018) come the findings set out here.

Data set [1] has as its target Tyrosine-protein kinase BTK (Homo sapiens, UniProt Q06187). Briefly: Inhibition of recombinant full-length N-terminal His-tagged human BTK expressed in baculovirus infected Sf9 insect cells using Poly(4:1 Glu,Tyr) peptide substrate incubated for 60 mins by ADP-Glo luminescence assay. (In general: In ADP-Glo the light output rises with the ADP produced.)
Data set [2] has as its target T1, Tyrosine-protein kinase JAK3 (Homo sapiens, UniProt P52333).
T1 sequence (P52333 whole entry): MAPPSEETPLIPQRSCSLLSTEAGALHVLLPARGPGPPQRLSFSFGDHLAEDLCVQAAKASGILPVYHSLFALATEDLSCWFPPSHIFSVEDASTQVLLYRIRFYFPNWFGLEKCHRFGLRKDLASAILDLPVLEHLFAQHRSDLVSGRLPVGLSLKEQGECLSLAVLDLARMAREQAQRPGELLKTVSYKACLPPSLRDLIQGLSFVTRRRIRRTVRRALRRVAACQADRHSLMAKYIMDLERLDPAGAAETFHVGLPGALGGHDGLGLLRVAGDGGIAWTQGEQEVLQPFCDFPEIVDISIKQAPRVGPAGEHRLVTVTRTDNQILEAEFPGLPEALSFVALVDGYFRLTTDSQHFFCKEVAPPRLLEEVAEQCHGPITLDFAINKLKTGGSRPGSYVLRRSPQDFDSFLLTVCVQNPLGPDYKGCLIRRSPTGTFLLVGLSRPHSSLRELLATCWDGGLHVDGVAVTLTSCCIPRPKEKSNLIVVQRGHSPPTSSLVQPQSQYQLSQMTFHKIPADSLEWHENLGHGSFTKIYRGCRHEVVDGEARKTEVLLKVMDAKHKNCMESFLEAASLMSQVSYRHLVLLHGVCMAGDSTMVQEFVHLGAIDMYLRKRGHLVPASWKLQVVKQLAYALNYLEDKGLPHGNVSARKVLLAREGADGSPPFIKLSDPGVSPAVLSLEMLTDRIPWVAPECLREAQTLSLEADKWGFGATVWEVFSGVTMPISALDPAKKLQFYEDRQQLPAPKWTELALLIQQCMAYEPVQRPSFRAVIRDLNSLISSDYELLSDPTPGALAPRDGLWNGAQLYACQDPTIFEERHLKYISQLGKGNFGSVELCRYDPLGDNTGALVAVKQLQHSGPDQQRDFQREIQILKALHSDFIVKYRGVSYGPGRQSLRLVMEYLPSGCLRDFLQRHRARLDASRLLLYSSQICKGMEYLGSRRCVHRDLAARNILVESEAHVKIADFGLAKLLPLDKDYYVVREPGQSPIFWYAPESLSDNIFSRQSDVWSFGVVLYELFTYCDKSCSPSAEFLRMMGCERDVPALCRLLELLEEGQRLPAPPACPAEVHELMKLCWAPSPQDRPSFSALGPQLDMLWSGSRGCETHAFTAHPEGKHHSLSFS
Briefly: Inhibition of recombinant N-terminal GST-tagged human JAK3 (781 to end residues) expressed in baculovirus infected Sf9 insect cells using Poly(4:1 Glu,Tyr) peptide substrate incubated for 60 mins by ADP-Glo luminescence assay. The gist of the method: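 ADP-Glo luminescent kinase assay. The kinase reaction ran 60 min at room temperature in 1× kinase buffer. ADP-Glo reagent was added to stop the reaction and deplete ATP, followed by 40 min at room temperature. Detection reagent then converted ADP to ATP for a luciferase readout, followed by 30 min at room temperature. Luminescence was integrated over 0.5–1 s, and IC50 came from curve fitting.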

Another data set has as its system Raji. Description: Antiproliferative activity against human Raji cells after 72 hrs by CCK-8 assay. It is filed as functional, cell-based. Put shortly:
(§1)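 CCK-8 viability assay. Cells were seeded at 3000/well in RPMI-1640 with 10% FBS at 37 °C, 5% CO2, for 4 h before treatment. Exposure was 72 h at five concentrations (1.25, 5, 10, 20, 40 µM), each in five replicates. Absorbance was read at 450 nm. IC50 came from dose-response curves, as the mean of at least three separate experiments.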
In general terms: Tetrazolium dyes change colour on reduction, which living cells bring about.

The next data set has as its system NAMALVA. Briefly: Antiproliferative activity against human NAMALWA cells after 72 hrs by CCK-8 assay. It is filed as functional, cell-based. Put shortly:
as §1

In data set [3] the test system is Ramos. Briefly: Antiproliferative activity against human Ramos cells assessed as inhibition of cell viability at 20 uM after 72 hrs by CCK-8 assay. It is filed as functional. Put shortly:
as §1

In data set [4] the test system is Ramos. Description: Induction of apoptosis in human Ramos cells assessed as late apoptotic cells at 5 uM after 72 hrs by Annexin V-FITC/propidium iodide staining based flow cytometry (reference value: 0.5%). It is filed as functional.
The test system of data set [5] is Ramos. Description: Antitumor activity against human Ramos cells xenografted in CB17/SCID mouse assessed as tumor growth inhibition at 60 mg/kg, po qd for 14 days. It is filed as functional. The following applies: 336 h, read-out: TGI. Put shortly: (§2)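 Female CB17/SCID mice, 5–6 weeks old and 20–25 g, received 3×10⁶ Ramos cells in 0.1 mL PBS subcutaneously in the right axilla. From day 3 after implantation, dosing was oral at 30 or 60 mg/kg for 14 days; vehicle controls got oral 25% PEG-400. Tumor volume was A×B²/2 from caliper diameters. Tumor weight was taken at sacrifice, and body weight was tracked. n = 5.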

The test system of the next data set is Mus musculus. Description: Toxicity in CB17/SCID mouse xenografted with Ramos cells assessed as change in body weight at 60 mg/kg, po qd for 14 days. The following applies: in vivo, 336 h. It is filed as organism-based. The gist of the method:
as §2

The test system of data set [6] is Ramos. Description: Induction of apoptosis in human Ramos cells assessed as total apoptosis rate at 10 uM after 72 hrs by Annexin V-FITC/propidium iodide staining based flow cytometry relative to control. A general note: A flow cytometer gives signals particle by particle.
The subject of data set [7] is Ramos. Briefly: Induction of apoptosis in human Ramos cells assessed as total apoptosis rate at 20 uM after 72 hrs by Annexin V-FITC/propidium iodide staining based flow cytometry relative to control.

Sequence of Tyrosine-protein kinase BTK (Q06187 whole entry): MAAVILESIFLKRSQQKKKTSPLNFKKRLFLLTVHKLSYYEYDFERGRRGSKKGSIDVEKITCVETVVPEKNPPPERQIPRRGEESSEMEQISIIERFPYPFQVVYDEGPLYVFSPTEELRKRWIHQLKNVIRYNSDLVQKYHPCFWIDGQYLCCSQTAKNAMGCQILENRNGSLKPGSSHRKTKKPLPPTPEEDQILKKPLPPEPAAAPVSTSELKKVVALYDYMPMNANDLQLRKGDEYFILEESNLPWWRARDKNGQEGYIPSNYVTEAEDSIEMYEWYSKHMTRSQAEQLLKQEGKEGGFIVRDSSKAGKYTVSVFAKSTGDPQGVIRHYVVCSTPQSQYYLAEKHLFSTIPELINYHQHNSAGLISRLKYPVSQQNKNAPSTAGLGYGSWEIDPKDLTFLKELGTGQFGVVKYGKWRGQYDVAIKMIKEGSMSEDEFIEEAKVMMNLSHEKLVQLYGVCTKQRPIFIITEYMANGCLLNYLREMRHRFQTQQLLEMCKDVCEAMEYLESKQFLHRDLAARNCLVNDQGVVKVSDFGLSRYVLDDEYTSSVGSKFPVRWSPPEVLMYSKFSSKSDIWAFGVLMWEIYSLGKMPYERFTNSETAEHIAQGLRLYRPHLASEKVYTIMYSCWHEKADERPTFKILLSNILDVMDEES

One may read the IC50 as the midpoint of a concentration-inhibition curve. As a reminder, the inhibition is the change of the read-out against control, counted positive when it falls. In the case of `C=CC(=O)Nc1cccc(Nc2nc(Nc3ccc(OCCCN4CCOCC4)cc3)ncc2Cl)c1`, the IC50 in data set [1] was 0.6 nM; in [2], 0.83 nM; in the data set on Raji, 9.32 µM; in the data set with NAMALVA, 8.23 µM. Besides, the inhibition at 20 µM with Ramos [3] was 91%. The Activity in the data set on Ramos [4] is given as 8.2%; in the data set on Mus musculus, “<= 5%”; in the data set with Ramos [6], 77.2%; with Ramos [7] it was 80.2%. Further, the inhibition in vivo at 60 mg/kg in the data set on Ramos [5] came to 47.5%.
For the compound `C=CC(=O)Nc1cccc(Nc2nc(Nc3ccc(OCC(=O)N4CCOCC4)c(Cl)c3)ncc2Cl)c1`, the IC50 in [1] is 0.8 nM; in data set [2] it was 8.34 nM; in the data set with Raji, 8.89 µM; with NAMALVA it was 6.45 µM. Besides, the inhibition at 20 µM in the data set on Ramos [3] was 91%. The Activity is given as 7% in the data set on Ramos [4], “<= 5%” in the data set on Mus musculus, 69.9% with Ramos [6] and 79.5% in the data set on Ramos [7]. Further, in the data set on Ramos [5], the inhibition in vivo at 60 mg/kg amounted to 36.6%.
